Assay results: ChEMBL document CHEMBL1140315, “Design and synthesis of the first generation of novel potent, selective, and in vivo active (benzothiazol-2-yl)acetonitrile inhibitors of the c-Jun N-terminal kinase” (J Med Chem, 2005)

Columns and labels:
[1] = biological target: Mitogen-activated protein kinase 10 (Rattus norvegicus, UniProt P49187); test: Inhibition of rat c-Jun N-terminal kinase 3
Jurkat = test: Ability to inhibit IL-2 production induced with phorbol-12, myristate-13 acetate and ionomycin in Jurkat T cell at the concentration of 10 uM; assay type: functional; details: Homo sapiens
How it was run: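 Jurkat human T cell leukemia cells in RPMI 1640 with 10% heat-inactivated FCS, plated at 2 × 10⁵ cells/well. Compounds added in 0.1% DMSO and preincubated 30 min at 37 °C. Cells then stimulated with PMA + ionomycin (0.1 and 1 µM final) for 24 h at 37 °C. IL-2 in the supernatant measured by sandwich ELISA against a recombinant human IL-2 standard.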

[2] = Oral bioavailability in rat; assay type: ADME, organism-based; details: in vivo, read-out: Bioavailabiility
Mus musculus = test: Dose administered orally to decrease TNF alpha plasma level in mice; assay type: functional; details: po
How it was run: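 Groups of six mice. LPS endotoxin (O111:B4, 0.3 mg/kg) given i.p. 15 min later. Plasma TNF-α measured by ELISA in heparinized blood collected by decapitation. Data given as mean ± SEM, analysed by one-way ANOVA with Dunnett's t-test.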

[3] = biological target: Ribosomal protein S6 kinase (P70S6K) (Homo sapiens, UniProt P23443+Q9UBS0); test: Inhibition of p70S6K; assay type: protein-complex assay
[4] = biological target: RAC-alpha serine/threonine-protein kinase (Homo sapiens, UniProt P31749); test: Inhibition of AKT kinase
Sequence of RAC-alpha serine/threonine-protein kinase (P31749 whole entry): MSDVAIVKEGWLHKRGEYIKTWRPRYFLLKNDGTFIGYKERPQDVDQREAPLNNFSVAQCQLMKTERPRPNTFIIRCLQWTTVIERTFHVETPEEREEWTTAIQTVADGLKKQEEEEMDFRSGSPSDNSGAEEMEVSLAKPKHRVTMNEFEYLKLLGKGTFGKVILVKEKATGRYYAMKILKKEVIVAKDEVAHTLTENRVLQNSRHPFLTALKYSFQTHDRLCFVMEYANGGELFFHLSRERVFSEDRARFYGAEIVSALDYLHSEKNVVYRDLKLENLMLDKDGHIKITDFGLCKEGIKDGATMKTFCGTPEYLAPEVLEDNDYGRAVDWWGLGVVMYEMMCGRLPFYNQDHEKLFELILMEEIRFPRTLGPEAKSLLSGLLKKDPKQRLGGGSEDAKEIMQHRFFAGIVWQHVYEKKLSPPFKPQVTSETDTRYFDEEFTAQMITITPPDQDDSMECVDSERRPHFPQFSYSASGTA

[5] = Inhibition of p56 lck tyrosine kinase
[6] = biological target: RAF proto-oncogene serine/threonine-protein kinase (Homo sapiens, UniProt P04049); test: Inhibition of RAF proto-oncogene serine/threonine protein kinase
[7] = biological target: Serine/threonine-protein kinase Sgk1 (Homo sapiens, UniProt O00141); test: Inhibition of SGK; Range is 5-10
[8] = Inhibition of PI3k-gamma
[9] = biological target: Proto-oncogene tyrosine-protein kinase Src (Homo sapiens, UniProt P12931); test: Inhibition of c-SRC tyrosine kinase
Sequence of Proto-oncogene tyrosine-protein kinase Src (P12931 2-536 limits assumed): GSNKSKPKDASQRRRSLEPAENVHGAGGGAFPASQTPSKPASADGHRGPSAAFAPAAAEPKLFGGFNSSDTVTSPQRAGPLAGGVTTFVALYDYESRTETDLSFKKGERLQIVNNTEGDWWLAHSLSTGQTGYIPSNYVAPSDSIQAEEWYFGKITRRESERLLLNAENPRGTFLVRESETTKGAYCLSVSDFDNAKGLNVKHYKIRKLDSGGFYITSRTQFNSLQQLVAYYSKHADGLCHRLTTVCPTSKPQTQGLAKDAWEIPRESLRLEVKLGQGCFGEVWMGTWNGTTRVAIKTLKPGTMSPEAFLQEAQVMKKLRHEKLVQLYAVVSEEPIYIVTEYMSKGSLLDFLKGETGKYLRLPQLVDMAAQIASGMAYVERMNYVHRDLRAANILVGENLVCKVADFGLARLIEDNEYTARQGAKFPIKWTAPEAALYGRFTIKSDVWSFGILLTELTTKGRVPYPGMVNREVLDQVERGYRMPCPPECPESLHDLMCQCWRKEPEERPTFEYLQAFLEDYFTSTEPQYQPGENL

[10] = biological target: Rho-associated protein kinase 2 (Homo sapiens, UniProt O75116); test: Inhibition of protein kinase ROCK2; Range is 5-10
[11] = biological target: Cyclin-dependent kinase 2/cyclin A (Homo sapiens, UniProt P24941); test: Inhibition of CDK2/cyclin A; assay type: protein-complex assay
[12] = biological target: Ribosomal protein S6 kinase alpha-5 (Homo sapiens, UniProt O75582); test: Inhibition of MSK-1 kinase; Range is 5-10
[13] = biological target: MAP kinase-activated protein kinase 5 (Homo sapiens, UniProt Q8IW41); test: Inhibition of protein kinase PRAK
Sequence of MAP kinase-activated protein kinase 5 (Q8IW41 whole entry): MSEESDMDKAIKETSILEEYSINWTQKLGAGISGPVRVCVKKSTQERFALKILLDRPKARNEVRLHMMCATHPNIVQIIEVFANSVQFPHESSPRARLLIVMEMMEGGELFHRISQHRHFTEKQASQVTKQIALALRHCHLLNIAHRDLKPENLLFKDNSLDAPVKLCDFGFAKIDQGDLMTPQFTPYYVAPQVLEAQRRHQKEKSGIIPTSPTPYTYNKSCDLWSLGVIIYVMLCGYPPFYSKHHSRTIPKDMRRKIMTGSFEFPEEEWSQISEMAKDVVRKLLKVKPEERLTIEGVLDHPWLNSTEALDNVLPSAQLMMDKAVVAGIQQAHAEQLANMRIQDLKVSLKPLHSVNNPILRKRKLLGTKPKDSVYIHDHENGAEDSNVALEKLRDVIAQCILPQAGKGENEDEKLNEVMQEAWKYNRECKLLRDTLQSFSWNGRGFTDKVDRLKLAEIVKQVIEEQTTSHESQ

[14] = biological target: 3-phosphoinositide-dependent protein kinase 1 (Homo sapiens, UniProt O15530); test: Inhibitory concentration against PDK 1
Sequence of 3-phosphoinositide-dependent protein kinase 1 (O15530 whole entry): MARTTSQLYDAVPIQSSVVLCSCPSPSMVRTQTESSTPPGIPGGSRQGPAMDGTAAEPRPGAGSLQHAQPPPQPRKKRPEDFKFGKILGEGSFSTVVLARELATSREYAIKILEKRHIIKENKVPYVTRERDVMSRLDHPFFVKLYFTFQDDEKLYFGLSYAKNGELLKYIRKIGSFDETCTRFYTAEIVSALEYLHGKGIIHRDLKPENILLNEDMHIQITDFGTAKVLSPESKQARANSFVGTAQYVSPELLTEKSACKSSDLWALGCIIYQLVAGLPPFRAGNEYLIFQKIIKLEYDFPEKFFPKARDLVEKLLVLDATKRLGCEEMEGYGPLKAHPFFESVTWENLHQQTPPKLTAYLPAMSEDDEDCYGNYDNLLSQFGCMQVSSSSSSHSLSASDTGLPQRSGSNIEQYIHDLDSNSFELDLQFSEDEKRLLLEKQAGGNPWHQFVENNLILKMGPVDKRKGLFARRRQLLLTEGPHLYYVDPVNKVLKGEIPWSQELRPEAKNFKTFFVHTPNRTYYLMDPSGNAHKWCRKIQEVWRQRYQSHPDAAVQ

[15] = biological target: Serine/threonine-protein kinase Chk1 (Homo sapiens, UniProt O14757); test: Inhibition of CHK1 kinase
[16] = biological target: Tyrosine-protein kinase Blk (Homo sapiens, UniProt P51451); test: Inhibition of BLK; Range is 5-10
[17] = biological target: Mitogen-activated protein kinase 9 (Homo sapiens, UniProt P45984); test: Inhibitory concentration against c-Jun N-Terminal kinase 2
Sequence of Mitogen-activated protein kinase 9 (P45984 whole entry): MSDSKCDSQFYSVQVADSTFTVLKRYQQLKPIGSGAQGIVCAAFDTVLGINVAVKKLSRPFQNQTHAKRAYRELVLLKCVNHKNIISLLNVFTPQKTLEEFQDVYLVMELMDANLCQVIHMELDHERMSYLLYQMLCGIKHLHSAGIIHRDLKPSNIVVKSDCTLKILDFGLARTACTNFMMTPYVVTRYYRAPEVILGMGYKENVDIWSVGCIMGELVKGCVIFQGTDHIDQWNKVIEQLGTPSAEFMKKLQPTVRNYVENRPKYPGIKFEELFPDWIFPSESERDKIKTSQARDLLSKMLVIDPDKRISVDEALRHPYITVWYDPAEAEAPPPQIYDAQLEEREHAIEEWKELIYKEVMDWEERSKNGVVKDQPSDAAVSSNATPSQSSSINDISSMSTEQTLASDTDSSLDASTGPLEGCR

[18] = biological target: Inhibitor of nuclear factor kappa-B kinase subunit beta (Homo sapiens, UniProt O14920); test: Inhibition of IKKB kinase
[19] = biological target: MAP kinase-activated protein kinase 2 (Homo sapiens, UniProt P49137); test: Inhibition of MAP kinase-activated protein kinase 2
[20] = biological target: Dual specificity mitogen-activated protein kinase kinase 7 (Homo sapiens, UniProt O14733); test: Inhibition of mitogen activated protein kinase kinase 7 beta
[21] = biological target: Mitogen-activated protein kinase 3 (Homo sapiens, UniProt P27361); test: Inhibition of ERK1 kinase
Sequence of Mitogen-activated protein kinase 3 (P27361 whole entry): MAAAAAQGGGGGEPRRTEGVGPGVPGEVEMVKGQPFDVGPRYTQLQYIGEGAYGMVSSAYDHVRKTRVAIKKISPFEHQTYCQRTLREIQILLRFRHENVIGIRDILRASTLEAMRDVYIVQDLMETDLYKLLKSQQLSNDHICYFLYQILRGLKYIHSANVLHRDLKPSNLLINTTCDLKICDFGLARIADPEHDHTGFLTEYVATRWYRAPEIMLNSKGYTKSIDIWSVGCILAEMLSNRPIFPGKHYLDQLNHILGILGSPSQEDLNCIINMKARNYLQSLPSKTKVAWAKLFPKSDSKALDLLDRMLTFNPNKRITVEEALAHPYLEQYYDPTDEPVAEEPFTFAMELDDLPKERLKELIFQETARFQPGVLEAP

[22] = biological target: Dual specificity mitogen-activated protein kinase kinase 1 (Homo sapiens, UniProt Q02750); test: Inhibition of mitogen activated protein kinase kinase 1 (MEK1)
Sequence of Dual specificity mitogen-activated protein kinase kinase 1 (Q02750 whole entry): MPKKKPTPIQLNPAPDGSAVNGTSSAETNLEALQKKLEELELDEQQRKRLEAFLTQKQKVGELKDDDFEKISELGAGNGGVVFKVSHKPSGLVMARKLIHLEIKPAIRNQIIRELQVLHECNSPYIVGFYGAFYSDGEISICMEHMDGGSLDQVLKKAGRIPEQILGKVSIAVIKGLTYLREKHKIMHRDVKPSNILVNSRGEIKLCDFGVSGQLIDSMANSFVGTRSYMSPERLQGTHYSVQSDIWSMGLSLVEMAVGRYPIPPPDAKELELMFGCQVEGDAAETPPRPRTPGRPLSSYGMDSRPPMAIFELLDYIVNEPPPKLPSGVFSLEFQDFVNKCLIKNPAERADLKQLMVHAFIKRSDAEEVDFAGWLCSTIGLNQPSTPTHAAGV

[23] = biological target: Dual specificity mitogen-activated protein kinase kinase 6 (Homo sapiens, UniProt P52564); test: Inhibition of Mitogen activated protein kinase 6; Range is 5-10
[24] = biological target: Dual specificity mitogen-activated protein kinase kinase 4 (Homo sapiens, UniProt P45985); test: Inhibition of Mitogen activated protein kinase kinase 4
[25] = biological target: Protein kinase C alpha type (Homo sapiens, UniProt P17252); test: Inhibition of protein kinase C alpha
[26] = biological target: Mitogen-activated protein kinase 14 (Homo sapiens, UniProt Q16539); test: Inhibition of MAP kinase p38 alpha
[27] = biological target: Mitogen-activated protein kinase 8 (Homo sapiens, UniProt P45983); test: Inhibition of c-Jun N-Terminal kinase 1
Sequence of Mitogen-activated protein kinase 8 (P45983 whole entry): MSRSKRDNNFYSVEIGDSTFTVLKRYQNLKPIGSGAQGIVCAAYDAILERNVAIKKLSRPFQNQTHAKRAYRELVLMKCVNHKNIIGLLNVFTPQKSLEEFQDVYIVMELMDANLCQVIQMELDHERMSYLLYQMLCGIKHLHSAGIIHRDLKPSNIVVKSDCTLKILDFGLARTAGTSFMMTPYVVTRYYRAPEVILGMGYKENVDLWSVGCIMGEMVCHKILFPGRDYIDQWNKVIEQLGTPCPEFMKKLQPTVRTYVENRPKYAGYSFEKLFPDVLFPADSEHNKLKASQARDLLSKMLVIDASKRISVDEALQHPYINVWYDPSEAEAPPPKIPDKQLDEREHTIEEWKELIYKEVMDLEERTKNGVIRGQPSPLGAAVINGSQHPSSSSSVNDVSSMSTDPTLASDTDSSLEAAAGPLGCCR

Sequence of Mitogen-activated protein kinase 10 (P49187 whole entry): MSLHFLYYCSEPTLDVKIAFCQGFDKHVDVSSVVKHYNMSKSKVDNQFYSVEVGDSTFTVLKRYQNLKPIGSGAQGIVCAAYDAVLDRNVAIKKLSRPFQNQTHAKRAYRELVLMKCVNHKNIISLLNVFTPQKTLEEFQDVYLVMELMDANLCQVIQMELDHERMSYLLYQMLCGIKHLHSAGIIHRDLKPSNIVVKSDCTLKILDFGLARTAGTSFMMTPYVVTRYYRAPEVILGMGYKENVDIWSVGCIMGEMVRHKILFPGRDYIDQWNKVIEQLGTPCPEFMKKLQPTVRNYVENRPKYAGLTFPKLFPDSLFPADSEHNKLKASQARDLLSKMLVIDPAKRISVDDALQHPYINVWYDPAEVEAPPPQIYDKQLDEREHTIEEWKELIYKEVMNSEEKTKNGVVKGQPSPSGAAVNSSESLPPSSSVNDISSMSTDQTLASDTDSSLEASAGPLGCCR

N#C/C(=C1/Nc2ccccc2S1)c1ccnc(NCc2ccccc2)n1
IC50 [1]: 6500 nM

N#C/C(=C1/Nc2ccccc2S1)c1ccnc(NCc2ccccn2)n1
IC50 [1]: 650 nM

N#C/C(=C1/Nc2ccccc2S1)c1ccnc(NCCc2ccc(O)cc2)n1
IC50 [1]: 3500 nM

CN1CCN(CCCNc2nccc(/C(C#N)=C3\Nc4ccccc4S3)n2)CC1
inhibition at 10 µM (Jurkat): 83%

COC1CCN(c2nccc(/C(C#N)=C3\Nc4ccccc4S3)n2)CC1
IC50 [1]: 7200 nM

CCO/C(O)=C(\c1ccnc(Cl)n1)c1nc2ccccc2s1
IC50 [1]: > 5000 nM

N#C/C(=C1/Nc2ccccc2S1)c1ccnc(NN)n1
IC50 [1]: 500 nM

CNCCCN(C)c1nccc(/C(C#N)=C2\Nc3ccccc3S2)n1
IC50 [1]: 1320 nM

N#C/C(=C1/Nc2ccccc2S1)c1ccnc(NCCc2cccc(Cl)c2)n1
IC50 [1]: > 5000 nM

COc1ccc(CCNc2nccc(/C(C#N)=C3\Nc4ccccc4S3)n2)cc1
IC50 [1]: 3080 nM

CN(C)CCNc1nccc(/C(C#N)=C2\Nc3ccccc3S2)n1
IC50 [1]: 1300 nM

CNc1nccc(/C(C#N)=C2\Nc3ccccc3S2)n1
IC50 [1]: 950 nM

N#C/C(=C1/Nc2ccccc2S1)c1ccnc(N2CCOCC2)n1
IC50 [1]: 2900 nM

Cn1cncc1CCNc1nccc(/C(C#N)=C2\Nc3ccccc3S2)n1
inhibition at 10 µM (Jurkat): 100%

N#CC(=C1Nc2ccccc2N1)c1nc(Cl)ncc1Br
IC50 [1]: > 5000 nM

CN1/C(=C(/C#N)c2ccnc(Cl)n2)Sc2ccccc21
IC50 [1]: > 5000 nM

N#C/C(=C1/Nc2ccccc2S1)c1ccnc(NCCc2cccc(F)c2)n1
IC50 [1]: 1810 nM

N#C/C(=C1/Nc2ccccc2S1)c1ccnc(NCCc2ccc(Br)cc2)n1
IC50 [1]: > 5000 nM

N#C/C(=C1/Nc2ccccc2S1)c1ccnc(NCCCN)n1
IC50 [1]: 707 nM

COCCNc1nccc(/C(C#N)=C2\Nc3ccccc3S2)n1
IC50 [1]: 820 nM

N#C/C(=C1/Nc2ccccc2S1)c1cc(Br)nc(Cl)n1
IC50 [1]: 350 nM

N#C/C(=C1/Nc2ccccc2S1)c1ccncn1
IC50 [1]: > 5000 nM

CN(C)c1nccc(/C(C#N)=C2\Nc3ccccc3S2)n1
IC50 [1]: 9400 nM

N#C/C(=C1/Nc2ccccc2S1)c1ccnc(NCCN2CCOCC2)n1
IC50 [1]: 760 nM

N#C/C(=C1/Nc2ccccc2S1)c1ccnc(NCCn2cncn2)n1
IC50 [1]: 397 nM

CN1CCN(c2nccc(/C(C#N)=C3\Nc4ccccc4S3)n2)CC1
IC50 [1]: 6800 nM

N#C/C(=C1/Nc2ccccc2S1)c1ccnc(NCCN2CCCCC2)n1
IC50 [1]: 3740 nM

N#C/C(=C1/Nc2ccccc2S1)c1ccnc(NCCc2ccccc2)n1
IC50 [1]: > 5000 nM

Cc1cc(/C(C#N)=C2\Nc3ccccc3S2)nc(Cl)n1
IC50 [1]: > 5000 nM

N#C/C(=C1/Nc2ccccc2S1)c1ccnc(NCCc2ccc(Cl)c(Cl)c2)n1
IC50 [1]: > 5000 nM

Cc1ccc(CCNc2nccc(/C(C#N)=C3\Nc4ccccc4S3)n2)cc1
IC50 [1]: > 5000 nM

N#C/C(=C1/Nc2cc(C(F)(F)F)ccc2S1)c1ccnc(Cl)n1
IC50 [1]: 993 nM

N#C/C(=C1/Nc2ccccc2S1)c1ccnc(NCCc2cccnc2)n1.O=C(O)C(F)(F)F.O=C(O)C(F)(F)F
bioavailability [2]: 38%
ED50 (Mus musculus): 3 mg/kg
IC50 [3]: > 10000 nM
IC50 [4]: > 10000 nM
IC50 [5]: > 10000 nM
IC50 [6]: 1200 nM
IC50 [7]: 10000 nM
inhibition at 10 µM (Jurkat): 90%
IC50 [8]: > 10000 nM
IC50 [9]: 1100 nM
IC50 [10]: 10000 nM
IC50 [11]: 1400 nM
IC50 [12]: 10000 nM
IC50 [13]: > 10000 nM
IC50 [14]: > 10000 nM
IC50 [15]: > 10000 nM
IC50 [16]: 10000 nM
IC50 [17]: 220 nM
IC50 [18]: > 10000 nM
IC50 [19]: > 10000 nM
IC50 [20]: > 10000 nM
IC50 [21]: > 10000 nM
IC50 [22]: > 10000 nM
IC50 [23]: 10000 nM
IC50 [24]: > 10000 nM
IC50 [25]: > 10000 nM
IC50 [26]: 4800 nM
IC50 [27]: 150 nM

N#C/C(=C1/Nc2ccccc2S1)c1ccnc(NCCO)n1
IC50 [1]: 510 nM

N#C/C(=C1/Nc2ccccc2S1)c1ccnc(NCCc2ccccn2)n1
inhibition at 10 µM (Jurkat): 60%
IC50 [1]: 250 nM

N#C/C(=C1/Nc2ccccc2S1)c1ccnc(NCc2cccnc2)n1
inhibition at 10 µM (Jurkat): 95%
IC50 [1]: 337 nM

N#C/C(=C1/Nc2ccccc2S1)c1ccnc(NCc2ccncc2)n1
IC50 [1]: 340 nM

N#C/C(=C1/Nc2ccccc2S1)c1cccc(Cl)n1
IC50 [1]: > 5000 nM

N#C/C(=C1/Nc2ccccc2S1)c1ccnc(NCCCN2CCOCC2)n1
IC50 [1]: 407 nM

Cn1cnc(CCNc2nccc(/C(C#N)=C3\Nc4ccccc4S3)n2)c1
IC50 [1]: 65 nM

N#C/C(=C1/Nc2ccccc2S1)c1ccnc(Cl)n1
inhibition at 10 µM (Jurkat): 90%
IC50 [1]: 250 nM

N#C/C(=C1/Nc2ccccc2S1)c1ccnc(NCCc2ccc(N)cc2)n1
inhibition at 10 µM (Jurkat): 80%
IC50 [1]: 80 nM

N#C/C(=C1/Nc2ccccc2S1)c1ccnc(NCCn2ccc3ccccc32)n1
IC50 [1]: 458 nM

N#C/C(=C1/Nc2ccccc2S1)c1ccnc(NCCCO)n1
IC50 [1]: 660 nM

N#C/C(=C1/Nc2ccccc2S1)c1ccnc(NCCN)n1
IC50 [1]: 1490 nM

N#C/C(=C1/Nc2ccccc2S1)c1ccnc(NCCc2ccc([N+](=O)[O-])cc2)n1
IC50 [1]: 600 nM

N#C/C(=C1/Nc2ccccc2S1)c1ccnc(NCCc2ccc(S(N)(=O)=O)cc2)n1
IC50 [1]: 41 nM

N#C/C(=C1/Nc2ccccc2S1)c1ccnc(N)n1
IC50 [1]: 7500 nM

N#C/C(=C1/Nc2ccccc2S1)c1ccnc(NCCc2c[nH]cn2)n1
inhibition at 10 µM (Jurkat): 80%
IC50 [1]: 80 nM

CCCN(CCC)c1nccc(/C(C#N)=C2\Nc3ccccc3S2)n1
IC50 [1]: > 5000 nM

N#C/C(=C1/Nc2ccccc2S1)c1ccnc(N2CCNCC2)n1
IC50 [1]: 6600 nM

N#C/C(=C1/Nc2ccccc2S1)c1ccnc(NCCCn2ccnc2)n1
inhibition at 10 µM (Jurkat): 31%
IC50 [1]: 147 nM

CN(C)CCCNc1nccc(/C(C#N)=C2\Nc3ccccc3S2)n1
IC50 [1]: 1640 nM

CCCNc1nccc(/C(C#N)=C2\Nc3ccccc3S2)n1
IC50 [1]: > 5000 nM

N#C/C(=C1/Nc2ccccc2S1)c1ccnc(NCc2nn[nH]n2)n1
IC50 [1]: > 5000 nM

N#C/C(=C1/Nc2ccccc2S1)c1ccnc(NCCCn2cccn2)n1
IC50 [1]: 583 nM

N#C/C(=C1/Nc2ccccc2S1)c1ccnc(NCCc2ccc(F)cc2)n1
inhibition at 10 µM (Jurkat): 0%
IC50 [1]: > 5000 nM

CCCN(CCCNc1nccc(/C(C#N)=C2\Nc3ccccc3S2)n1)C(=O)CC
IC50 [1]: 1340 nM

N#C/C(=C1/Nc2ccccc2S1)c1ccnc(NCCc2ccccc2F)n1
inhibition at 10 µM (Jurkat): 90%
IC50 [1]: 273 nM
